# Measured values from ChEMBL document CHEMBL2010771, “Studies toward novel peptidomimetic inhibitors of thioredoxin-thioredoxin reductase system” (J Med Chem, 2012).
# The source made the active and inactive calls. The rule behind the calls is not given here.
# Key:
# [1] = tested on: Mus musculus; test: Toxicity in mouse EMT6 cells allografted BALB/c mouse assessed as change in body weight at 40 to 80 mg/kg, ip qd for 7 days; type: organism-based; parameters: dose 40-80 mg/kg, route intraperitoneal; settings: in vivo, 168 h
# Method in brief: (§1)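 BALB/c mice, 8−12 weeks old, inoculated sc with 3.5 × 10^5 EMT6 cells into the depilated right thigh. Intraperitoneal dosing in DMSO began on day 7, when tumors reached a longer diameter of 5−7 mm, and was given daily. Controls received ip DMSO. Tumor volume was followed by calipers as longer × shorter²/2. Survival and body weight were monitored.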
# [2] = tested on: EMT6; test: Antitumor activity against mouse EMT6 cells allografted in BALB/c mouse assessed as prolongation of host survival time at 80 mg/kg, ip qd for 7 days; type: functional, organism-based; parameters: dose 80 mg/kg; method in brief: as §1
# [3] = tested on: Raji; test: Induction of Trx mRNA expression in human Raji cells at 5 to 10 uM after 4 to 24 hrs by RT-PCR analysis; type: functional, cell-based
# [4] = tested on: Raji; test: Inhibition of Trx1/TrxR in human Raji cells after 4 hrs by insulin reduction assay; type: cell-based
# Method in brief: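 Raji cells incubated with compound for 4 h, washed three times with PBS and lysed in 0.1% NP40 with protease inhibitors. Protein measured by BCA. Trx activity determined in 10 μg of total protein by kit insulin reduction with TrxR/NADPH for 20 min at 37 °C, then DTNB/guanidine stop and A412. Triplicates, n = 3, SD.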
# [5] = target: T1, Thioredoxin (Homo sapiens) (UniProt P10599); test: Inhibition of thioredoxin in human HeLa cells assessed as decrease of H2O2 scavenging activity by measuring CM-H2DCFDA fluorescence at 10 uM after 4 hrs by flow cytometeric analysis; type: cell-based
# T1 sequence (whole entry): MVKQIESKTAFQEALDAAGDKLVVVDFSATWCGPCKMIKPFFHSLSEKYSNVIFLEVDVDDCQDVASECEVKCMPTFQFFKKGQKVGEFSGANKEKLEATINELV
# Method in brief: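 HeLa cells treated 4 h with 10 or 20 μM compound, then trypsinized and resuspended in PBS. H2O2 added to 1 mM final for 10 min, then 1 μL of 5 mM CM-H2DCFDA for 15 min at 37 °C. Cells washed twice and 10^4 cells analyzed by flow cytometry. Triplicates, n = 3, Student's t test.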
# [6] = Solubility of the compound in biological media; type: ADME
# [7] = Cytotoxicity against mouse PancO2 cells after 72 hrs by crystal violet staining; type: functional; settings: read-out: LD50 (the source's name)
# [8] = tested on: EMT6; test: Cytotoxicity against mouse EMT6 cells after 72 hrs by crystal violet staining; type: functional; settings: EMT6, 72 h, read-out: LD50 (the source's name)
# [9] = Chemical stability of the compound in 0.01 M PBS buffer at pH 7.4 after 4 days by RP-HPLC analysis; type: physicochemical; settings: pH 7.4, 96 h
# Method in brief: (§2)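 Stock in DMSO (5 mg/mL) diluted about 100-fold into 0.01 M PBS pH 7.4 prewarmed to 37 °C, then held at 37 °C for up to 7 days. At each time point, 100 μL aliquots were mixed with 200 μL ethanol, chilled at 4 °C for 15 min, centrifuged and stored at −20 °C. Samples were quantified by RP-HPLC (C18, acetonitrile/water, 230 nm) against standard curves of at least five dilutions. Triplicates, n = 3.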
# [10] = tested on: Raji; test: Induction of Trx protein expression in human Raji cells at 10 to 20 uM after 4 to 8 hrs by Western blot analysis; type: functional, cell-based
# Method in brief: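 Raji cells exposed to compound for 4 and 8 h, washed and lysed in 0.1% NP40 with protease inhibitors. Equal protein (BCA) run on 15% SDS-PAGE and blotted to nitrocellulose, blocked in TBST with 5% BSA. Probed overnight with rabbit anti-thioredoxin and mouse anti-tubulin, then HRP secondaries for 45 min. ECL luminol/coumaric acid detection.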
# [11] = target: T1, Thioredoxin (Homo sapiens); test: Inhibition of human recombinant Trx-1 expressed in Escherichia coli at 2.5 to 20 uM by insulin reduction assay in presence of thioredoxin reductase; settings: TDE = time-dependent effect
# Method in brief: (§3)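 Human recombinant His-tagged Trx purified by Ni affinity and gel filtration, then dialyzed free of DTT. Trx was prereduced with TrxR and NADPH for 20 min, then preincubated with compound (2.5−20 μM) for 0−90 min at 37 °C. Reaction ran 30 min at 37 °C in Tris-HCl/EDTA pH 7.6. DTNB stop, A412. Triplicates, SD.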
# [12] = tested on: EMT6; test: Antitumor activity against mouse EMT6 cells allografted in BALB/c mouse assessed as reduction in tumor growth at 80 mg/kg, ip qd for 7 days; type: functional, organism-based; parameters: dose 80 mg/kg
# Method in brief: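 BALB/c mice (8−12 wk) inoculated s.c. with 3.5 × 10^5 EMT6 cells into the depilated right thigh. Controls received DMSO ip. Tumor volume measured by calipers as (longer diameter) × (shorter diameter)²/2. Survival also recorded.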
# [13] = Cytotoxicity against human PBMC cells after 72 hrs by XTT assay; type: cell-based; settings: read-out: LD50
# Method in brief: (§4)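 hPBMC were isolated from healthy donors on Histopaque 1077 and kept in RPMI. Bone marrow came from female BALB/c mice and was cultured in Iscove's medium with 10% FBS and 100 U IL-3. After compound exposure, cells got XTT at 0.3 mg/mL for 4 h, read at A490 against 690 nm. Viability is % of DMSO controls; n ≥ 3.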
# [14] = Cytotoxicity against mouse B78 cells after 72 hrs by crystal violet staining; type: functional; settings: B78, 72 h, read-out: LD50 (the source's name)
# [15] = Cytotoxicity against mouse bone marrow cells after 72 hrs by XTT assay; type: cell-based, Bone marrow cell; settings: read-out: LD50; method in brief: as §4
# [16] = tested on: T-24; test: Cytotoxicity against human T24 cells after 72 hrs by crystal violet staining; type: functional; settings: T-24, 72 h, read-out: LD50 (the source's name)
# [17] = target: T1, Thioredoxin (Homo sapiens); test: Inhibition of human recombinant Trx-1 expressed in Escherichia coli after 30 to 90 mins preincubation by insulin reduction assay in presence of thioredoxin reductase; method in brief: as §3
# [18] = Cytotoxicity against mouse MEF cells; type: cell-based; settings: read-out: LD50 (the source's name)
# Method in brief: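 Fibroblasts came from BALB/c embryos at E13.5 by 0.2% trypsin digestion at 37 °C for 10 min and were cultured in DMEM. Viability is % of solvent controls with DMSO ≤1%; n ≥ 3.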
# [19] = tested on: Raji; test: Cytotoxicity against human Raji cells after 72 hrs by MTT assay; type: functional; settings: read-out: LD50 (the source's name)
# Method in brief: (§5)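 Suspension cells were grown in RPMI-1640 with 10% heat-inactivated FBS and exposed to compound for 72 h with DMSO ≤1%. MTT (5 mg/mL solution) was added for 4 h, then plates were centrifuged, cells lysed in DMSO and read at A570. Viability is % of solvent controls, background-corrected; n ≥ 3.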
# [20] = target: T1, Thioredoxin (Homo sapiens); test: Inhibition of thioredoxin in human HeLa cells cotransfected with p-AP1-luc assessed as inhibition of ionomycin-induced AP-1 promoter activity after 6 hrs by luciferase reporter assay; type: cell-based
# Method in brief: (§6)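 HeLa cells nucleofected with 2 μg NF-κB- or AP-1-luciferase plasmid plus CMV-Renilla, then cultured 48 h. NF-κB: TNF (10 ng/mL) + IFN-γ (100 U) together with compound for 6 h. AP-1: 4 h in medium without FBS or antibiotics, then ionomycin (1 μM) together with compound for 6 h. Dual-luciferase read-out, firefly normalized to Renilla. Triplicates, n ≥ 3, Student's t test.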
# [21] = Inhibition of human recombinant Trx1/TrxR assessed as reduction in number of free thiols from reduced insulin after 30 mins by insulin reduction assay
# Method in brief: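 At least seven compound concentrations. Incubated 30 min at 37 °C, stopped with 8 mM DTNB in 8 M guanidine HCl, A412. IC50 from four-parameter logistic fit. Triplicates, mean ± SD, n ≥ 3.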
# [22] = tested on: Ramos; test: Cytotoxicity against human Ramos cells after 72 hrs by MTT assay; type: functional; settings: read-out: LD50 (the source's name); method in brief: as §5
# [23] = target: T1, Thioredoxin (Homo sapiens); test: Binding affinity to human recombinant Trx-1 expressed in Escherichia coli by mass spectrometry analysis
# [24] = tested on: CT26; test: Cytotoxicity against wild type mouse CT26 cells after 72 hrs by crystal violet staining; type: functional; settings: CT26, 72 h, read-out: LD50 (the source's name)
# [25] = tested on: Mus musculus; test: Toxicity in mouse EMT6 cells allografted BALB/c mouse assessed as mortality at 40 to 80 mg/kg, ip qd for 7 days; type: organism-based; parameters: dose 40-80 mg/kg, route intraperitoneal; settings: in vivo, 168 h; method in brief: as §1
# [26] = tested on: K562; test: Cytotoxicity against human K562 cells after 72 hrs by MTT assay; type: functional; settings: K562, 72 h, read-out: LD50 (the source's name); method in brief: as §5
# [27] = target: T1, Thioredoxin (Homo sapiens); test: Inhibition of thioredoxin in human HeLa cells cotransfected with p-NFkB-luc assessed as inhibition of TNF/IFN-gamma-induced activation of NF-kB after 6 hrs by luciferase reporter assay; type: cell-based; method in brief: as §6
# [28] = Chemical stability of the compound in 0.01 M PBS buffer at pH 7.4 after 7 days by RP-HPLC analysis; type: physicochemical; settings: pH 7.4, 168 h; method in brief: as §2
# [29] = Chemical stability of the compound in 0.01 M PBS buffer at pH 7.4 after 5 hrs by RP-HPLC analysis; type: physicochemical; settings: read-out: Stability; method in brief: as §2
# [30] = target: Thioredoxin reductase (Homo sapiens) (UniProt Q16881+Q9NNW7+Q86VQ6); settings: 2.5 to 20 uM
structure (smiles),measurement,setting,value
C=C(COC(=O)c1c(C(F)(F)F)cccc1C(F)(F)F)C(=O)N[C@@H](CC(C)C)C(=O)NCC(=O)OCC,Activity,[1],Non-toxic
same,Survival,[2],Active
same,Activity,[3],Active
same,inhibition,[4],Active
same,inhibition,[5],Active
same,solubility,[6],soluble
same,CC50,[7],3.8 µM
same,CC50,[8],5.2 µM
same,Stability,[9],Stable
same,Activity,[10],Active
same,inhibition,[11],tde
same,growth inhibition (GI),[12],Active
same,CC50 at 72 h,[13],> 25 µM
same,CC50,[14],4.3 µM
same,CC50 at 72 h,[15],> 12.5 µM
same,CC50,[16],5.6 µM
same,inhibition,[17],Dose-dependent effect
same,CC50,[18],2.9 µM
same,CC50,[19],3.7 µM
same,inhibition,[20],Active
same,IC50,[21],3.3 µM
same,CC50,[22],3.7 µM
same,Activity,[23],Active
same,CC50,[24],3.3 µM
same,Activity,[25],Non-toxic
same,CC50,[26],4 µM
same,inhibition,[27],Active
same,Stability,[28],Unstable
same,remaining at 5 h,[29],20%
same,inhibition,[30],tde
